Measured values taken from ChEMBL document CHEMBL5532704, “Exploiting thiol-functionalized benzosiloxaboroles for achieving diverse substitution patterns - synthesis, characterization and biological evaluation of promising antibacterial agents” (RSC Med Chem, 2024).
≈ marks a conversion by molar mass, not a printed value.

Columns and labels:
[1] = tested on: Enterococcus faecium; experiment: Antibacterial activity against Enterococcus faecium ATCC 6057 assessed as diameter of inhibition zone by CLSI based disc-diffusion method; type: functional
Method in brief: (§1)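 Strains were stored at −80 °C, then subcultured twice on tryptic soy agar for 24–48 h at 30 °C before the disc-diffusion test. The result was recorded as the inhibition-zone diameter.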

[2] = tested on: Enterococcus faecalis; experiment: Antibacterial activity against Enterococcus faecalis ATCC 29212 assessed as diameter of inhibition zone by CLSI based disc-diffusion method; type: functional; method in brief: as §1
[3] = tested on: Staphylococcus aureus; experiment: Antibacterial activity against methicillin-resistant Staphylococcus aureus ATCC 43300 assessed as diameter of inhibition zone by CLSI based disc-diffusion method; type: functional
Method in brief: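 Disc-diffusion on standard strain subcultured twice on tryptic soy agar (24–48 h, 30 °C) after storage at −80 °C; inhibition zone diameter read; linezolid disc (0.03 mg) as reference.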

[4] = Selectivity ratio of IC50 for cytotoxicity against human MRC5 cells assessed as inhibition of cell growth to MIC for antibacterial activity against methicillin-resistant Staphylococcus aureus ATCC 43300 assessed as inhibition of microbial growth; type: toxicity, cell-based
[5] = Selectivity ratio of IC50 for cytotoxicity against human MRC5 cells assessed as inhibition of cell growth to MIC for antibacterial activity against methicillin-resistant Staphylococcus aureus NMI 664 K assessed as inhibition of microbial growth by broth-microdilution method; type: toxicity, cell-based
[6] = Selectivity ratio of IC50 for cytotoxicity against human MRC5 cells assessed as inhibition of cell growth to MIC for antibacterial activity against methicillin-resistant Staphylococcus aureus NMI 1576 K assessed as inhibition of microbial growth by broth-microdilution method; type: toxicity, cell-based
[7] = Selectivity ratio of IC50 for cytotoxicity against human MRC5 cells assessed as inhibition of cell growth to MIC for antibacterial activity against methicillin-resistant Staphylococcus aureus NMI 1712 K assessed as inhibition of microbial growth by broth-microdilution method; type: toxicity, cell-based
[8] = Selectivity ratio of IC50 for cytotoxicity against human MRC5 cells assessed as inhibition of cell growth to MIC for antibacterial activity against methicillin-resistant Staphylococcus aureus NMI 1991 K assessed as inhibition of microbial growth by broth-microdilution method; type: toxicity, cell-based
[9] = Selectivity ratio of IC50 for cytotoxicity against human MRC5 cells assessed as inhibition of cell growth to MIC for antibacterial activity against methicillin-resistant Staphylococcus aureus NMI 2541 K assessed as inhibition of microbial growth by broth-microdilution method; type: toxicity, cell-based
[10] = tested on: Bacillus subtilis; experiment: Antibacterial activity against Bacillus subtilis ATCC 6633 assessed as diameter of inhibition zone by CLSI based disc-diffusion method; type: functional; method in brief: as §1
[11] = tested on: Escherichia coli; experiment: Antibacterial activity against Escherichia coli ATCC 25922 assessed as inhibition of cell growth by broth-microdilution method; type: functional
Method in brief: (§2)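 Strains were held at −80 °C and subcultured twice on tryptic soy agar for 24–48 h at 30 °C. MIC was read by CLSI broth microdilution in Mueller–Hinton II broth, with and without the efflux-pump inhibitor PAβN (20 µg mL⁻¹). Both sets contained 1 mM MgSO₄. A ≥4-fold MIC drop with PAβN was taken as significant.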

[12] = tested on: Klebsiella pneumoniae; experiment: Antibacterial activity against Klebsiella pneumoniae ATCC 13883 assessed as inhibition of cell growth by broth-microdilution method; type: functional; method in brief: as §2
[13] = tested on: Proteus mirabilis; experiment: Antibacterial activity against Proteus mirabilis ATCC 12453 assessed as inhibition of cell growth by broth-microdilution method; type: functional; method in brief: as §2
[14] = tested on: Enterobacter cloacae; experiment: Antibacterial activity against Enterobacter cloacae DSM 6234 assessed as inhibition of cell growth by broth-microdilution method; type: functional; method in brief: as §2
[15] = tested on: Serratia marcescens; experiment: Antibacterial activity against Serratia marcescens ATCC 13880 assessed as inhibition of cell growth by broth-microdilution method; type: functional; method in brief: as §2
[16] = tested on: Acinetobacter baumannii; experiment: Antibacterial activity against Acinetobacter baumannii ATCC 19606 assessed as inhibition of cell growth by broth-microdilution method; type: functional; method in brief: as §2
[17] = tested on: Pseudomonas aeruginosa; experiment: Antibacterial activity against Pseudomonas aeruginosa ATCC […] assessed as inhibition of cell growth by broth-microdilution method; type: functional; method in brief: as §2
[18] = tested on: Stenotrophomonas maltophilia; experiment: Antibacterial activity against Stenotrophomonas maltophilia ATCC 12714 assessed as inhibition of cell growth by broth-microdilution method; type: functional; method in brief: as §2
[19] = tested on: Stenotrophomonas maltophilia; experiment: Antibacterial activity against Stenotrophomonas maltophilia ATCC 13637 assessed as inhibition of cell growth by broth-microdilution method; type: functional; method in brief: as §2
[20] = tested on: Burkholderia cepacia; experiment: Antibacterial activity against Burkholderia cepacia ATCC 25416 assessed as inhibition of cell growth by broth-microdilution method; type: functional
[21] = tested on: Staphylococcus epidermidis; experiment: Antibacterial activity against Staphylococcus epidermidis ATCC 12228 assessed as diameter of inhibition zone by CLSI based disc-diffusion method; type: functional; method in brief: as §1
[22] = tested on: Candida albicans; experiment: Antifungal activity against Candida albicans ATCC 90028 assessed as fungal growth inhibition by broth-microdilution method; type: functional
Method in brief: (§3)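 Yeasts were stored at −80 °C and subcultured twice on Sabouraud dextrose agar (24–48 h, 30 °C) to confirm viability. Growth inhibition was then measured as MIC by broth microdilution.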

[23] = tested on: Pichia kudriavzevii; experiment: Antifungal activity against Candida krusei ATCC 6258 assessed as fungal growth inhibition by broth-microdilution method; type: functional; method in brief: as §3
[24] = tested on: Candida parapsilosis; experiment: Antifungal activity against Candida parapsilosis ATCC 22019 assessed as fungal growth inhibition by broth-microdilution method; type: functional; settings: Lodderomyces parapsilosis; method in brief: as §3
[25] = tested on: Candida tropicalis; experiment: Antifungal activity against Candida tropicalis ATCC 750 assessed as fungal growth inhibition by broth-microdilution method; type: functional; method in brief: as §3
[26] = tested on: Candida tropicalis; experiment: Antifungal activity against Candida tropicalis IBA 171 assessed as fungal growth inhibition by broth-microdilution method; type: functional; method in brief: as §3
[27] = tested on: Meyerozyma guilliermondii; experiment: Antifungal activity against Candida guilliermondii IBA 155 assessed as fungal growth inhibition by broth-microdilution method; type: functional; method in brief: as §3
[28] = tested on: Saccharomyces cerevisiae; experiment: Antifungal activity against Saccharomyces cerevisiae ATCC 9763 assessed as fungal growth inhibition by broth-microdilution method; type: functional; method in brief: as §3

| Compound | diameter of the inhibition zone (DIZ) [1] | diameter of the inhibition zone (DIZ) [2] | diameter of the inhibition zone (DIZ) [3] | selectivity ratio [4] | diameter of the inhibition zone (DIZ) [10] | diameter of the inhibition zone (DIZ) [21] | other results |
| --- | --- | --- | --- | --- | --- | --- | --- |
| C[Si]1(C)OB(O)c2cc(F)c(SCCS(=O)(=O)c3ccccc3)c(F)c21 | 15 mm | 14 mm | 28 mm | 19.5 | – | – | selectivity ratio [5]: 19.5; selectivity ratio [6]: 19.5; selectivity ratio [7]: 19.5; selectivity ratio [8]: 19.5; selectivity ratio [9]: 19.5 |
| C[Si]1(C)OB(O)c2cc(F)c(S(=O)(=O)N3CCOCC3)c(F)c21 | – | – | – | – | 12 mm | – | – |
| C[Si]1(C)OB(O)c2ccc(SC3CC(=O)NC3=O)c(F)c21 (stereo not given) | – | – | 22 mm | – | 24 mm | – | MIC [11]: > 25 µg/mL; MIC [12]: > 25 µg/mL; MIC [13]: > 25 µg/mL; MIC [14]: > 25 µg/mL; MIC [15]: > 25 µg/mL; MIC [16]: > 25 µg/mL; MIC [17]: > 25 µg/mL; MIC [18]: > 25 µg/mL; MIC [19]: > 25 µg/mL; MIC [20]: > 25 µg/mL |
| CC(=O)CSc1ccc2c(c1F)[Si](C)(C)OB2O | – | 16 mm | – | > 32 | 24 mm | 23 mm | selectivity ratio [5]: > 32; selectivity ratio [6]: > 32; selectivity ratio [7]: > 32; selectivity ratio [8]: > 32; selectivity ratio [9]: > 32 |
| C[Si]1(C)OB(O)c2ccc(S)c(F)c21 | 18 mm | – | – | – | 23 mm | – | – |
| C[Si]1(C)OB(O)c2ccc(SC3CC(=O)N(c4ccc(F)cc4)C3=O)c(F)c21 (stereo not given) | 22 mm | 20 mm | 21 mm | 5.8 | – | 21 mm | MIC [22]: > 12.5 µg/mL; MIC [23]: > 12.5 µg/mL; MIC [24]: > 12.5 µg/mL; MIC [25]: > 12.5 µg/mL; MIC [26]: > 12.5 µg/mL; MIC [27]: > 12.5 µg/mL; MIC [28]: 6.25 µg/mL (≈ 14.9 µM) |
| C[Si]1(C)OB(O)c2cc(F)c(SC3CC(=O)N(c4ccc(F)cc4)C3=O)c(F)c21 (stereo not given) | – | – | 24 mm | 2.7 | – | – | MIC [22]: > 12.5 µg/mL; MIC [23]: > 12.5 µg/mL; MIC [24]: > 12.5 µg/mL; MIC [25]: > 12.5 µg/mL; MIC [26]: > 12.5 µg/mL; MIC [27]: > 12.5 µg/mL; MIC [28]: 6.25 µg/mL (≈ 14.3 µM) |
| C[Si]1(C)OB(O)c2cc(F)c(SCCC(=O)Nc3ncccn3)c(F)c21 | – | 13 mm | 12 mm | – | 15 mm | 11 mm | – |
| COC(=O)CCSc1ccc2c(c1F)[Si](C)(C)OB2O | – | – | 24 mm | – | 23 mm | 22 mm | – |
| C[Si]1(C)OB(O)c2ccc(SCCC(=O)OCCCCCC[n+]3ccccc3)c(F)c21.O=S(=O)([O-])C(F)(F)F | 12 mm | 12 mm | 18 mm | – | 19 mm | 21 mm | – |
| C[Si]1(C)OB(O)c2cc(F)c(SC3CC(=O)N(c4ccc(Br)c(C(F)(F)F)c4)C3=O)c(F)c21 (stereo not given) | 18 mm | 18 mm | – | 1.5 | – | 18 mm | MIC [22]: > 12.5 µg/mL; MIC [23]: > 12.5 µg/mL; MIC [24]: > 12.5 µg/mL; MIC [25]: > 12.5 µg/mL; MIC [26]: > 12.5 µg/mL; MIC [27]: > 12.5 µg/mL |
| C[Si]1(C)OB(O)c2ccc(SCC(=O)c3ccccc3)c(F)c21 | 17 mm | 17 mm | – | 40.4 | – | – | selectivity ratio [5]: 40.4; selectivity ratio [6]: 40.4; selectivity ratio [7]: 40.4; selectivity ratio [8]: 80.8; selectivity ratio [9]: 80.8 |
| C[Si]1(C)OB(O)c2ccc(SC(=O)c3ccc(C(F)(F)F)cc3)c(F)c21 | 12 mm | – | – | 8.9 | 15 mm | 16 mm | MIC [22]: > 12.5 µg/mL; MIC [23]: > 12.5 µg/mL; MIC [24]: > 12.5 µg/mL; MIC [25]: > 12.5 µg/mL; MIC [26]: > 12.5 µg/mL; MIC [27]: > 12.5 µg/mL; MIC [28]: 6.25 µg/mL (≈ 15.6 µM); selectivity ratio [5]: 8.9; selectivity ratio [6]: 4.5; selectivity ratio [7]: 8.9; selectivity ratio [8]: 4.5; selectivity ratio [9]: 8.9 |
| C[Si]1(C)OB(O)c2cc(F)c(SCCC(=O)OCCCCCC[n+]3ccccc3)c(F)c21.O=S(=O)([O-])C(F)(F)F | – | – | 17 mm | – | – | – | – |
| C[Si]1(C)OB(O)c2cc(F)c(S)c(F)c21 | 24 mm | – | – | – | 22 mm | 24 mm | – |
| Cc1cc(NC(=O)CCSc2c(F)cc3c(c2F)[Si](C)(C)OB3O)no1 | 14 mm | 12 mm | 14 mm | – | 17 mm | 13 mm | – |
| C[Si]1(C)OB(O)c2ccc(SC3CC(=O)N(c4ccc(Br)c(C(F)(F)F)c4)C3=O)c(F)c21 (stereo not given) | – | 17 mm | – | 5.6 | – | – | MIC [22]: > 12.5 µg/mL; MIC [23]: > 12.5 µg/mL; MIC [24]: > 12.5 µg/mL; MIC [25]: > 12.5 µg/mL; MIC [26]: > 12.5 µg/mL; MIC [27]: > 12.5 µg/mL |
| C[Si]1(C)OB(O)c2cc(F)c(SCCC(=O)Nc3cnccn3)c(F)c21 | 15 mm | 13 mm | 25 mm | – | 19 mm | 22 mm | – |
| C[Si]1(C)OB(O)c2ccc(SCCS(=O)(=O)c3ccccc3)c(F)c21 | – | 15 mm | – | – | 21 mm | 22 mm | – |
| C[Si]1(C)OB(O)c2cc(F)c(S(=O)(=O)Nc3ccc(F)cc3)c(F)c21 | – | – | 16 mm | 0.7 | – | 19 mm | – |
| C[Si]1(C)OB(O)c2cc(F)c(SCCC(=O)N3CCOCC3)c(F)c21 | – | – | – | – | 14 mm | 19 mm | – |
| C[Si]1(C)OB(O)c2cc(F)c(SCCC(N)=O)c(F)c21 | 12 mm | 12 mm | – | – | 15 mm | 19 mm | – |
| C[Si]1(C)OB(O)c2cc(F)c(S(=O)(=O)Cl)c(F)c21 | – | – | – | – | 15 mm | 13 mm | – |
| CC(=O)NC[C@H]1CN(c2ccc(N3CCOCC3)c(F)c2)C(=O)O1 [LINEZOLID] | 14 mm | 15 mm | – | – | 30 mm | 26 mm | – |
